In series [1] the target is T1, 3',5'-cyclic-AMP phosphodiesterase 4B (Homo sapiens, UniProt Q07343). As to the kind of experiment: Inhibition of PDE4B isolated from human U937 cells using [3H]-cAMP incubated for 30 mins.
Series [2] deals with 3',5'-cyclic-AMP phosphodiesterase 4D (Homo sapiens, UniProt Q08499). As to the kind of experiment: Inhibition of PDE4D isolated from human U937 cells using [3H]-cAMP incubated for 30 mins.
The subject of series [3] is PBMC. As to the kind of experiment: Inhibition of LPS-induced TNFalpha production in human PBMC pre-incubated for 30 mins before LPS stimulation for 18 hrs by TR-FRET assay. The format is functional, cell-based. In a few lines: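 PBMCs isolated from buffy coats (blood diluted 1:1 saline) and suspended at 5 × 10⁵ cells/mL in RPMI 1640 with 0.5% human serum albumin, pen/strep, 2 mM L-glutamine. 30 min compound pre-incubation, then 18 h LPS stimulation; supernatant TNF-α by TR-FRET (665 nm signal, 620 nm control); IC50 in μM.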

For series [4], the system named is Mus musculus. As to the kind of experiment: Inhibition of LPS-induced TNFalpha production in Swiss Albino mouse model of sepsis at 10 mg/kg, po pre-treated 30 mins before LPS challenge and measured 90 mins post LPS injection by ELISA method relative to untreated control. The series is classed as functional. The method, boiled down: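 Female Swiss albino mice, weight-matched groups (n = 6), fasted 20 h with water; test compound given orally at 10 mg/kg as suspension in 0.5% Tween 80 / 0.25% sodium CMC, controls vehicle only. 30 min later 500 μg E. coli LPS (B4) i.p. in phosphate buffer; retro-orbital bleed at 90 min, serum TNF-α by mouse ELISA.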
Background: An ELISA detects its analyte on a solid surface through an enzyme-linked reagent.

Series [5] concerns Rattus norvegicus. As to the kind of experiment: Inhibition of LPS-induced neutropenia in Sprague-Dawley rat model of asthma assessed as reduction in neutrophils in BAL fluid at 10 mg/kg, po pre-treated 30 mins before LPS challenge and measured 6 hrs after LPS injection relative to untreated control. The format is functional. The settings on record: in the assay text read “neutrophilia” for “neutropenia”. In a few lines: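 Male Sprague Dawley rats acclimatized one week, randomized by weight (n = 6). Compound at 10 mg/kg po in 0.25% carboxymethyl cellulose vehicle given 30 min before 40 min exposure to 100 μg/mL E. coli LPS (B4). BAL at 6 h after exposure; total cell count and differential count versus control.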

Series [6] has as its system PBMC. As to the kind of experiment: Potency index, ratio of IC50 for rolipram to IC50 for test compound for inhibition of LPS-induced TNFalpha production in human PBMC pre-incubated for 30 mins before LPS stimulation for 18 hrs by TR-FRET assay. The series is classed as functional. (TR-FRET usually uses a lanthanide donor and a delayed reading to cut background.)
Series [7] has as its target PDE1A (Homo sapiens, UniProt P54750). As to the kind of experiment: Inhibition of human PDE1A at 100 uM.
The target in series [8] is PDE2A (Homo sapiens, UniProt O00408). As to the kind of experiment: Inhibition of human PDE2A at 100 uM.
Series [9] has as its target PDE3B (Homo sapiens, UniProt Q13370). As to the kind of experiment: Inhibition of human PDE3B at 100 uM.
Series [10] has as its target T1, 3',5'-cyclic-AMP phosphodiesterase 4B. As to the kind of experiment: Inhibition of human PDE4B at 100 uM.
Series [11] addresses PDE5A (Homo sapiens, UniProt O76074). As to the kind of experiment: Inhibition of human PDE5A at 100 uM.
Series [12] addresses PDE6C (Homo sapiens, UniProt P51160). As to the kind of experiment: Inhibition of human PDE6C at 100 uM.
In series [13] the target is PDE7A (Homo sapiens, UniProt Q13946). As to the kind of experiment: Inhibition of human PDE7A at 100 uM.
Series [14] addresses PDE8A (Homo sapiens, UniProt O60658). As to the kind of experiment: Inhibition of human PDE8A at 100 uM.
Series [15] addresses PDE9A (Homo sapiens, UniProt O76083). As to the kind of experiment: Inhibition of human PDE9A at 100 uM.
Series [16] deals with PDE10A (Homo sapiens, UniProt Q9Y233). As to the kind of experiment: Inhibition of human PDE10A at 100 uM.
Series [17] addresses PDE11A (Homo sapiens, UniProt Q9HCR9). As to the kind of experiment: Inhibition of human PDE11A at 100 uM.

3',5'-cyclic-AMP phosphodiesterase 4D, sequence (Q08499 whole entry): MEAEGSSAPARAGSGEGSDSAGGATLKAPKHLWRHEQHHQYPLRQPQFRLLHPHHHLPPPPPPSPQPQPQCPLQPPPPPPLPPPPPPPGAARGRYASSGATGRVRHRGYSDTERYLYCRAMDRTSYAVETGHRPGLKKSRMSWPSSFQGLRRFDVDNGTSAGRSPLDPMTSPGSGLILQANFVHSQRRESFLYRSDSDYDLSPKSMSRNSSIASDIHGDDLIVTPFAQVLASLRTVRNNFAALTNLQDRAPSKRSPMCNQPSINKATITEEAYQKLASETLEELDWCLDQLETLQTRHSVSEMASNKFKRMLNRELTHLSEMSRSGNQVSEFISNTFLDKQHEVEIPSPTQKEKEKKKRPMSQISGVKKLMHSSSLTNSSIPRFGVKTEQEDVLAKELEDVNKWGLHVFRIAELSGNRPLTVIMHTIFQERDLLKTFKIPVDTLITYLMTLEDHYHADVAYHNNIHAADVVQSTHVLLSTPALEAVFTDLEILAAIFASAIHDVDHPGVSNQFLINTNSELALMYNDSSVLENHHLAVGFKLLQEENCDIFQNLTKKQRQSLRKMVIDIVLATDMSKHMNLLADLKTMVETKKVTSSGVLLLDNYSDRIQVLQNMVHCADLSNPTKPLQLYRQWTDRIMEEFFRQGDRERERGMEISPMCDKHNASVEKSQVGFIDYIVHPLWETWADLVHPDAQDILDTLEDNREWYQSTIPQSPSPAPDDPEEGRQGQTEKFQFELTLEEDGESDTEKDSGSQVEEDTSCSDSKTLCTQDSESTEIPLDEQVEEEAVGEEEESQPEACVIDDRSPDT
T1 sequence (Q07343 whole entry): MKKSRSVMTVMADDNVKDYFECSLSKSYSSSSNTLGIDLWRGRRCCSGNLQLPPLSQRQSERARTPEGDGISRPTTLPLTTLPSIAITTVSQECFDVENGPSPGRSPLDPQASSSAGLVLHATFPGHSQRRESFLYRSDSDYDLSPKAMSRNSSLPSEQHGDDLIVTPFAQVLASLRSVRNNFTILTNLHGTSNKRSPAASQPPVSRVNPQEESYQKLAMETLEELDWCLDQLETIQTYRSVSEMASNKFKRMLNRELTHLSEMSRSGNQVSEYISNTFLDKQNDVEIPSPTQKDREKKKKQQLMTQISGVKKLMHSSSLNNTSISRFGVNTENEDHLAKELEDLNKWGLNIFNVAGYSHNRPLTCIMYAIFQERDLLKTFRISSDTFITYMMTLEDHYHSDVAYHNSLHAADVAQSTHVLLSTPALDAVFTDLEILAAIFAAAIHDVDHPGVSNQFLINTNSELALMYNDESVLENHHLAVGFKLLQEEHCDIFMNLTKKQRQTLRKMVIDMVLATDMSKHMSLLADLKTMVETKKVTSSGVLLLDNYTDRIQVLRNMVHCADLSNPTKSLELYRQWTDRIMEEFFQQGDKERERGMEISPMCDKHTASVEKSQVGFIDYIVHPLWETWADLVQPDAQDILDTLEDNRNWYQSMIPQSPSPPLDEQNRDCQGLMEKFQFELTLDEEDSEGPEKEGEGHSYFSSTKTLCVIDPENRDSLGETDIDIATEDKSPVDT
PDE3B, sequence (Q13370 whole entry): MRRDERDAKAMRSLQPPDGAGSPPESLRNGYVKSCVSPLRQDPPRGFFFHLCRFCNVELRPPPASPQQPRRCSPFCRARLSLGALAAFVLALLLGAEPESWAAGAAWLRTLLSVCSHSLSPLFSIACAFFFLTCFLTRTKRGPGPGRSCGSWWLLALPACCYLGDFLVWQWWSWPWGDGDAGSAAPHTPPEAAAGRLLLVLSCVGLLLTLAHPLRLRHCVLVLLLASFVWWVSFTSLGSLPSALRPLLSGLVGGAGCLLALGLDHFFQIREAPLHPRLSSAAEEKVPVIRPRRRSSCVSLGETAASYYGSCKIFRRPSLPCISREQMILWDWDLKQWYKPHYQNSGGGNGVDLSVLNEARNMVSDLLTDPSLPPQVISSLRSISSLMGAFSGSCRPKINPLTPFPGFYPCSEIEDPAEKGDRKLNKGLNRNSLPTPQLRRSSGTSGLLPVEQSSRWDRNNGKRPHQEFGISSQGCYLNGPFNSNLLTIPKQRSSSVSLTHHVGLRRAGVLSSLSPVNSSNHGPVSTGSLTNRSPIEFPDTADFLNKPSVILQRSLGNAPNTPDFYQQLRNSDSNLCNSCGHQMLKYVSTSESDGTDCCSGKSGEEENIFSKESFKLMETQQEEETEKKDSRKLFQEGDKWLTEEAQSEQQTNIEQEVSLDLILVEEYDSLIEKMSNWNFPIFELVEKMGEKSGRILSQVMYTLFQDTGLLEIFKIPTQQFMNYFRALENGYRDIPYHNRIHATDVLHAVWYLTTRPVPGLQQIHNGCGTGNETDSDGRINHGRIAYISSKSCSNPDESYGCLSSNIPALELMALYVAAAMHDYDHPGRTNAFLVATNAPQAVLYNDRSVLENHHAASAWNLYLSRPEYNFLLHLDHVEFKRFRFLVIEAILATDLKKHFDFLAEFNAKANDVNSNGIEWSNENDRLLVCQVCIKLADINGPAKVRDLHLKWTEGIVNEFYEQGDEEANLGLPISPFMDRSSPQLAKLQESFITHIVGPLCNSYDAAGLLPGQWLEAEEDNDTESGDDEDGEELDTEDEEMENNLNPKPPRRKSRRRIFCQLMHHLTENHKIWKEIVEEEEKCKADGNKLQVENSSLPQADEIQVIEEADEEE
PDE6C, sequence (P51160 whole entry): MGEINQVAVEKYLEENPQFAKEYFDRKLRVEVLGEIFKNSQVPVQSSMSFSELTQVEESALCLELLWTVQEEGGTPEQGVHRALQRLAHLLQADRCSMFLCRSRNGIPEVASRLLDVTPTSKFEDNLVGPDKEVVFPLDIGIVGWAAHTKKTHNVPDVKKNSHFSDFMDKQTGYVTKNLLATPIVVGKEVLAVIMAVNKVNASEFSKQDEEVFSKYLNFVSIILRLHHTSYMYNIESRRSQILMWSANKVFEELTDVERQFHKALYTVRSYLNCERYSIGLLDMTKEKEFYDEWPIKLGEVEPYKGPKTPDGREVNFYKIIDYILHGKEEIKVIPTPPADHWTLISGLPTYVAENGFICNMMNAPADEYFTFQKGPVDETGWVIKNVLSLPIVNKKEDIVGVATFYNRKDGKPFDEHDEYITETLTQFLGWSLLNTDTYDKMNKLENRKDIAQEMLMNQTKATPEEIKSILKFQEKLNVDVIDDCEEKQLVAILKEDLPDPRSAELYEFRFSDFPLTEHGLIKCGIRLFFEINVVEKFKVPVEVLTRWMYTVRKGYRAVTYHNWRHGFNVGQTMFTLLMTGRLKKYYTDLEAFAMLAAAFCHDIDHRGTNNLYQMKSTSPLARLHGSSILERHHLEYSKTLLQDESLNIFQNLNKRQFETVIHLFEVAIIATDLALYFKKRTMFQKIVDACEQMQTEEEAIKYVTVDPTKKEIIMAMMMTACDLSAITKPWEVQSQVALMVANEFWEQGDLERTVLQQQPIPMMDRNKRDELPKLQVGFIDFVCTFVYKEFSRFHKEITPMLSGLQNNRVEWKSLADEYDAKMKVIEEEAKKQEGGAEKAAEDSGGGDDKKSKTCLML
PDE10A, sequence (Q9Y233 whole entry): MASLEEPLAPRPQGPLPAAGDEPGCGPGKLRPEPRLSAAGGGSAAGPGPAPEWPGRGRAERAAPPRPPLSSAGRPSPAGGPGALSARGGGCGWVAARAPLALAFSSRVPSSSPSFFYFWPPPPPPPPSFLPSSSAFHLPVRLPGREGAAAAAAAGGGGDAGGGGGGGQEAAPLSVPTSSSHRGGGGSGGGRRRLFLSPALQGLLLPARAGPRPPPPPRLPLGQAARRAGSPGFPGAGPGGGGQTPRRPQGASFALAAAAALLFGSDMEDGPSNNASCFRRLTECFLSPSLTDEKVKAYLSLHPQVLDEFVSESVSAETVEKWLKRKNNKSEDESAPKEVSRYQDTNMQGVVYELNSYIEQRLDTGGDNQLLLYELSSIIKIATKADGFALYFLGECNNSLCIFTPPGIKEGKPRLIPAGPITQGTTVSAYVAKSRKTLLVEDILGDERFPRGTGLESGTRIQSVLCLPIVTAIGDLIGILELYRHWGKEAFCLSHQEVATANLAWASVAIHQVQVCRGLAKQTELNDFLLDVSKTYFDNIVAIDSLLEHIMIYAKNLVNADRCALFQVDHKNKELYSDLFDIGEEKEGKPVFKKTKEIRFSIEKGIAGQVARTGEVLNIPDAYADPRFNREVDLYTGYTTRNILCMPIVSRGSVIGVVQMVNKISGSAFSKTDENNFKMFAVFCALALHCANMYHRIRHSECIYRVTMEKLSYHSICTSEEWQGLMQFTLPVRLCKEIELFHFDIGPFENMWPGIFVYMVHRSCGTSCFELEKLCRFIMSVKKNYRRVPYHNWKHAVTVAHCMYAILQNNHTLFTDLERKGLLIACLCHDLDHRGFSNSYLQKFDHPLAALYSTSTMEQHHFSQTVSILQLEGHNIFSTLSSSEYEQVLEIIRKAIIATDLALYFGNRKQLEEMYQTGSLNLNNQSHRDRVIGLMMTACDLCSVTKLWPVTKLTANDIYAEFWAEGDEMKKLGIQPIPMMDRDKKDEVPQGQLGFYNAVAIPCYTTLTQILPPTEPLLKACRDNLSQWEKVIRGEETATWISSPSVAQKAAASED
PDE1A, sequence (P54750 whole entry): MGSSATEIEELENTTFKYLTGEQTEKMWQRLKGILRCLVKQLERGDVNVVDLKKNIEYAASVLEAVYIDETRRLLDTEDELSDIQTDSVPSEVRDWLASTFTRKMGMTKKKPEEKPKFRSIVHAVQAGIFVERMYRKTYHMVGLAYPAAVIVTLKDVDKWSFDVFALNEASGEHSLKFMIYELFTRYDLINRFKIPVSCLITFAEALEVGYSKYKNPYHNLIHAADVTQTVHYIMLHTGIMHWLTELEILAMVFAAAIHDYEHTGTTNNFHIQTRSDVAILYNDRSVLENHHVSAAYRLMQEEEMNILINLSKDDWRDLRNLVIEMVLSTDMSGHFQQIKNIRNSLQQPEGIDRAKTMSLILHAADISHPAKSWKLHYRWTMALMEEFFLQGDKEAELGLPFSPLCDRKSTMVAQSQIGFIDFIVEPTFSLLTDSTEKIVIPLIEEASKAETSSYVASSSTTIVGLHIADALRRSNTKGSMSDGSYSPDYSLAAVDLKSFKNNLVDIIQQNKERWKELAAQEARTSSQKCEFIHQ

As to `COc1cc2c(cc1O)CN1C(=O)OCC1C2` (configuration not stated), the concentration for half-maximal inhibition (IC50) (in general, the concentration at which inhibition is half-maximal) in [1] was above 100 µM.
Same read-out and setting: the figure for `COc1cc2c(cc1OCc1ccccc1)CN1C(=O)OCC1C2` (configuration not stated) is 8.18 µM.
As to `COc1cc2c(cc1OC1CCCC1)C(C)N1C(=O)OCC1C2` (mixture of isomers), the IC50 in series [1] was 1.35 µM; in series [2], 12.8 µM; in series [3], 2.6 µM.
Regarding `COc1cc2c(cc1OC1CCCC1)C(c1ccccc1)N1C(=O)OCC1C2` (mixture of isomers), the values for the IC50 in series [1], in series [2] and in series [3] were 1.95 µM, 31.6 µM and 6.75 µM, respectively. Further, the inhibition in vivo – broadly, the share of the control response that was lost under treatment – at 10 mg/kg turned out to be 40.4% in series [4] and 28.1% in series [5].
In the case of `CCCCCCC1c2cc(OC3CCCC3)c(OC)cc2CC2COC(=O)N21` (mixture of isomers), the IC50 in series [1] worked out at 2.1 µM; in [2], 23.1 µM; in series [3] it was 7.98 µM.
The matching figures for `COc1cc2c(cc1OC1CCCC1)C(C1CCCCC1)N1C(=O)OCC1C2` (mixture of isomers): 2.06 µM, 26.7 µM and 9.05 µM.
With `CCCCCCOc1cc2c(cc1OC)CC1COC(=O)N1C2` (racemic), the IC50 in [1] was determined as 6.05 µM.
As for `COc1cc2c(cc1OCC1CC1)CN1C(=O)OCC1C2` (racemic), the results for the IC50 in series [1], in [2] and in [3] were 1.3 µM, 7.15 µM and 9.58 µM, respectively.
Regarding `COc1cc2c(cc1OC1CCCC1)CN1C(=O)OCC1C2` (racemic), the IC50 in series [1] is 0.6 µM; in [2] it was 5.13 µM; in series [3] it was 1.35 µM. The “Ratio IC50” value in series [6] is 7. Also, the inhibition – broadly, the share of the control response that was lost under treatment – at 100 µM in [7] was found to be 12%; in [8], 3%; in [9] it was 5%; in series [11] it was 14%; in series [12], 8%; in series [13], 5%. Moreover, the inhibition at 100 µM in [14] is 12%; in series [15], 2%; in [16], 1%; in series [17], 3%. The molecule further returned an inhibition in series [10] of 100%. Besides, the inhibition in vivo at 10 mg/kg worked out at 48.2% in series [4] and 42.3% in series [5].
Take `CCCCCOc1cc2c(cc1OC)CC1COC(=O)N1C2` (racemic): the concentration for half-maximal inhibition (IC50) in [1] was 4.1 µM; in [2] it was 23.3 µM.
In the case of `COc1cc2c(cc1OC)CN1C(=O)OCC1C2` (racemic), half-maximal inhibition in [1] (IC50) was put at 52.1 µM. In other words, the double-digit micromolar range.
With `COc1cc2c(cc1OC1CCCCC1)CN1C(=O)OCC1C2` (racemic), the 50% inhibitory concentration (IC50) in series [1] was 2.62 µM; in series [2], 13.9 µM; in series [3], 8.4 µM.
On to `CCCOc1cc2c(cc1OC)CC1COC(=O)N1C2` (racemic), for which 22.4 µM corresponded to half-maximal inhibition in [1] (IC50).
The molecule `COc1ccc(C2CNC(=O)C2)cc1OC1CCCC1` (configuration not stated) [ROLIPRAM] returned an IC50 in [3] of 10.8 µM. The inhibition in vivo at 10 mg/kg in series [4] turned out to be 41%; in series [5], 32.3%.

For the origin of these results see ChEMBL document CHEMBL4043220, “Rational design of conformationally constrained oxazolidinone-fused 1,2,3,4-tetrahydroisoquinoline derivatives as potential PDE4 inhibitors” (Bioorg Med Chem, 2017).
